The text below walks through data of PMC5305809 (ACS chemical biology, 2016).

One assay addresses T1, HDAC8 (Homo sapiens, UniProt Q9BY41).
T1 sequence (Q9BY41 1-377): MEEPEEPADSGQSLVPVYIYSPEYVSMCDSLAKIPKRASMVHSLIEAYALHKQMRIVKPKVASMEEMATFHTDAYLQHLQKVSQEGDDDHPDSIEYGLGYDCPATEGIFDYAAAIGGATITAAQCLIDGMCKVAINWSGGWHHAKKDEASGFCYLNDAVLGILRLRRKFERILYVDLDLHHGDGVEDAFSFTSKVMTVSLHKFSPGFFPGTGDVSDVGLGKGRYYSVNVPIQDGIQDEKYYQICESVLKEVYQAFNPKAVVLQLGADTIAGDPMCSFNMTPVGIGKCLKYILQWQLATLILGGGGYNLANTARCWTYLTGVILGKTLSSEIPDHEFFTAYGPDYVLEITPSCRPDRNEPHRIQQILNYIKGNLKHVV
Description: HDAC8 kinetics assay on H3K9 acyl peptides. It counts as biochemical. Particulars: for kcat/Km: from slope of linear plot where kcat ND.

Assay [1] relates to Jurkat cells. Put plainly: Global fatty acylation by metabolic labeling. It counts as cell-based. Particulars: 25 μM inhibitor, 15 hrs.
For assay [2], the system named is Jurkat cells. Put plainly: Western blot for global protein lysine acetylation. The class given is cell-based. Particulars: Jurkat cells treated with 25 μM HDAC inhibitor. An outline of the steps: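 Jurkat cells in RPMI 1640 with 10% FBS, exposed to test compound (25 μM) for 15 hrs. Cells lysed in 4% SDS buffer with protease inhibitor cocktail and nuclease, protein quantified by BCA.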
On the technique in general: A western blot detects proteins with antibodies after separation by electrophoresis.

The subject of another assay is HeLa cells. Description: Global fatty acylation by metabolic labeling. The class given is cell-based. An outline of the steps: (§1)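 Cells grown in DMEM with 10% FBS at 37 °C, 5% CO2. They were pretreated with test compound or DMSO, then cultured with Alk12, an alkyne myristic acid analogue, for metabolic labeling. Labeled proteins were clicked to BODIPY-azide and precipitated. Cysteine acylation was removed with 0.5 M hydroxylamine pH 8.0 at 95 °C for 7 min. Read-out was in-gel fluorescence after SDS-PAGE.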

A further assay relates to HEK-293T cells. Put plainly: Global fatty acylation by metabolic labeling. The class given is cell-based, human. An outline of the steps: as §1
Another assay deals with MDA-MB 231 cells. Description: Global fatty acylation by metabolic labeling. It counts as cell-based. An outline of the steps: as §1
Setting [3] is: recombinant HDAC8 from E. coli, 1 μM, 37 °C, 1 hr, pH 8, duplicate, ± S.D.
The mark [4] stands for this setting: recombinant HDAC8 from Sf9 insect cells.
The mark [5] stands for this setting: recombinant HDAC8 from E. coli, 1 μM, 37 °C, 1 hr, pH 8, duplicate, ± S.D., SD.

By Km is commonly meant the concentration of substrate that gives half-maximal velocity. As to KQTARKSTGGWW [Acetyl H3K9], at HDAC8 (setting [3]), the Michaelis-Menten constant (Km) was above 600 µM. Further, at HDAC8 (setting [4]), the Michaelis-Menten constant (Km) was above 300 µM and the kcat/Km is given as 480.8 ^b S^−1.M^−1.

As to `Nc1ccccc1NC(=O)c1ccc(CNc2nccc(-c3cccnc3)n2)cc1` [Mocetinostat], in the assay with Jurkat cells [1], the “global protein lysine fatty acylation vs control (Alk12 labeling)” value is given as “only PCI-34051-treated Jurkat cells exhibited enhanced global protein lysine fatty acylation”. The “global lysine acetylation level (Western blot)” value (from here on “global lysine acetylation level”) in the assay with Jurkat cells [2] was “did not noticeably increase protein lysine acetylation”.

KQTARKSTGGWW [Octanoyl H3K9]: on HDAC8 (setting [5]), the Michaelis constant (Km) came to 146 ± 10.3 µM and the kcat was found to be 0.0202 ± 0.0005 S^−1.

On to `COc1ccc(Cn2ccc3ccc(C(=O)NO)cc32)cc1` [PCI-34051], for which, in the assay on Jurkat cells [1], the “global protein lysine fatty acylation vs control (Alk12 labeling)” value was “exhibited enhanced global protein lysine fatty acylation”. The “fatty acylation vs DMSO control (Alk12 labeling)” value in the assay on HeLa cells, in the assay on HEK-293T cells and with MDA-MB 231 cells was “slightly increased fatty acylation” each time. Moreover, the “global lysine acetylation level” value in the assay with Jurkat cells [2] was “did not noticeably increase protein lysine acetylation”.

In the case of KQTARKSTGGWW [Butyryl H3K9], the Km at HDAC8 (setting [3]) was above 200 µM.

With `O=C(CCCCCCC(=O)Nc1ccccc1)NO` [SAHA], in the assay on Jurkat cells [1], the “global protein lysine fatty acylation vs control (Alk12 labeling)” value is recorded as “much lower than the control”. Besides, the “global lysine acetylation level” value with Jurkat cells [2] is “predominantly increased the acetylation of protein bands around 55 kDa”.

Turning to KQTARKSTGGWW [Palmitoyl H3K9], on HDAC8 (setting [5]), the Michaelis constant (Km) amounted to 18.3 ± 7.4 µM and the kcat was 0.0005 ± 0.00007 S^−1.

Take `Cc1[nH]c2ccccc2c1CCNCc1ccc(/C=C/C(=O)NO)cc1` [Panobinostat]: in the assay with Jurkat cells [1], the “global protein lysine fatty acylation vs control (Alk12 labeling)” value is “much lower than the control”. The “global lysine acetylation level” value in the assay on Jurkat cells [2] is on record as “predominantly increased the acetylation of protein bands around 55 kDa”.

With KQTARKSTGGWW [Myristoyl H3K9], the “demyristoylation catalytic efficiency relative to deacetylation” value at HDAC8 (HDAC8 purified from Sf9 insect cells, myristoyl- vs acetyl-H3K9) is recorded as above 2 times. The Michaelis-Menten constant (Km) on HDAC8 (setting [3]) is around 16 µM. On HDAC8 (setting [5]), the Michaelis-Menten constant (Km) came out at 15.8 ± 5.1 µM and the kcat is 0.0019 ± 0.0003 S^−1. Besides, on HDAC8 (setting [4]), the Km worked out at 60.5 µM, the kcat is on record as 0.0755 ^b S^−1 and the kcat/Km is recorded as 1,246 ^b S^−1.M^−1.

On to KQTARKSTGGWW [Dodecanoyl H3K9], for which, at HDAC8 (setting [5]), the Michaelis constant (Km) came out at 69.5 ± 10.1 µM and the kcat was found to be 0.0123 ± 0.0013 S^−1.
